# Screens deposited in PubChem BioAssay by The Scripps Research Institute Molecular Screening Center.
# LYPLA1 inh: LYPLA1 (human) inhibition in PME1 counter-screen; inhibition, % at 5.9 µM; AID 2174; recombinant LYPLA1, FP-Rh probe fluorescence polarization; O75608; 320,000 compounds, 0.16% hits;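 active = inhibition above the mean of all tested compounds plus 3 SD, set per campaign, cut at about 14% in these data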;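 note: inhibitors block serine hydrolase probe labeling of LYPLA1 so polarization falls; 0% = enzyme with DMSO and 100% = wells lacking LYPLA1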
# Target sequence (O75608 whole entry, looked up): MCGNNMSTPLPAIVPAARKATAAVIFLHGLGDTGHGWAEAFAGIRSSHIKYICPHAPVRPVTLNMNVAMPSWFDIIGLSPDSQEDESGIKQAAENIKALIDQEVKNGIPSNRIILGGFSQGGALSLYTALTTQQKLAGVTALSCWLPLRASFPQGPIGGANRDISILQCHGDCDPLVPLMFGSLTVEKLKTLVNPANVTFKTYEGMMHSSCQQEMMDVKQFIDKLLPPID
# LYPLA2 inh: counter-screen for PME1 inhibitors: inhibitors of human LYPLA2; O95372; recombinant LYPLA2, FP-Rh probe fluorescence polarization; inhibition, % at 5.9 µM; 320,000 compounds, 0.38% hits;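 active = inhibition above the screen-wide mean plus 3 SD, limit set per campaign, cut at about 26% in these data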;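 note: 0% = LYPLA2 with DMSO and 100% = wells lacking LYPLA2 enzyme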
# proCasp3 act: procaspase-3 (human) activation. P42574. recombinant procaspase-3 D3A, Ac-DEVD-pNA absorbance 405 nm. activation, % at 8.5 µM. 330,000 compounds, 0.11% hits. AID 463141;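 active = activation above the mean of all tested compounds plus 3 SD, cut at about 21% in these data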;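 note: 0% = DMSO alone and 100% = DMSO wells spiked with extra 5 µM PC-3 D3A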
#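 Assay system – Procaspase-3 D3A mutant · Benchmarks – DMSO low control, extra-enzyme high control · Technique – 405 nm absorbance of p-nitroaniline, reads at 0 and 120 min · Doses – 8.5 µM nominal · Measure – % activation between DMSO and enzyme-spiked controls · Also added – Ac-DEVD-pNA chromogenic peptide substrate · Schedule – 1 h compound preincubation, 2 h substrate hydrolysis at 25 °C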
# PREPL inh: inhibits the human prolyl oligopeptidase-like enzyme. inhibition, % at 5.96 µM. 320,000 compounds, 0.68% hits. recombinant PREPL, fluorescence polarization activity-based probe. AID 2751. Q4J6C6; in the data active = inhibition above about 43%;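 note: 0% = enzyme with DMSO and 100% = wells lacking enzyme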
# procasp7 counter: counter-screen for procaspase-3 activators: activators of human procaspase-7; 330,000 compounds, 0.093% hits; P55210; activation, % at 8.5 µM; recombinant procaspase-7, Ac-DEVD-pNA absorbance 405 nm; D23A/D198A/D206A triple mutant, cannot self-cleave; scale: DMSO 0, 5 µM enzyme 100;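 active = percent activation above the screen-wide mean plus 3 SD, cut at about 25% in these data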
#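 System: Uncleavable procaspase-7 mutant enzyme; Amount: 2 µM procaspase-7 mutant as dispensed; Schedule: 1 h compound preincubation, 2 h substrate cleavage, 25 °C; Measured by: 405 nm absorbance of p-nitroaniline; Evaluation: percent activation from buffer-corrected 0–120 min absorbance change; Control set: low DMSO alone, high DMSO plus 5 µM PC-7.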
# procasp7 triplic: counter-screen: procaspase-7 (human) activation in triplicate | AID 488941 | activation, % at 8.5 µM | shares compounds with proCasp3 act | recombinant procaspase-7, Ac-DEVD-pNA absorbance; asp23/198/206-to-Ala mutant, cannot self-cleave | 210 tested, under 10 active;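 active = mean activation above a set limit taken from an earlier procaspase-7 screen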;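 note: 0% = DMSO wells and 100% = DMSO plus 5 µM procaspase-7 enzyme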
# proCasp3 confirm: confirmation of human procaspase-3 activators; 210 compounds, 10% hits; activation, % at 8.5 µM; recombinant PC-3 D3A, Ac-DEVD-pNA absorbance 405 nm; 100% is higher-enzyme control; shares compounds with proCasp3 act;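 active = mean activation above a set limit carried over from the earlier primary screen, cut at about 22% in these data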
# PC3 dual counter: activates human procaspase-3, dual activator counter-screen; shares compounds with procasp7 counter; 290 tested, under 10 active; recombinant PC-3 D3A, Ac-DEVD-pNA absorbance 405 nm; aspartates 9, 28, 175 changed to alanine; 100% = enzyme control; activation, % at 8.5 µM; AID 493114;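 active = mean percent activation across triplicates above a set limit taken from the earlier primary procaspase-3 screen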;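 note: 0% = DMSO wells and 100% = DMSO wells with 5 µM added PC-3 D3A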
# PC7 dual conf: activates human procaspase-7, confirming dual procaspase activators; shares compounds with procasp7 counter; recombinant procaspase-7, Ac-DEVD-pNA absorbance 405 nm; D23A/D198A/D206A mutant that cannot self-cleave; 290 tested, under 10 active; activation, % at 8.5 µM; AID 493115;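 active = mean activation above a set limit carried over from the earlier primary screen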;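 note: 0% = DMSO only and 100% = DMSO with added 5 µM PC-7 enzyme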
# Starred values were filed as active, the others as inactive; / = no result shown. An excerpt weighted towards active compounds, which were near 1% of everything screened.
SMILES,LYPLA1 inh,LYPLA2 inh,proCasp3 act,PREPL inh,procasp7 counter,procasp7 triplic,proCasp3 confirm,others
Cc1ccc(-c2nc3ccccc3c(=O)n2-c2cccc(C)n2)cc1,2.2,-0.8,44.4*,-0.8,9.1,1.3,3.5,
Cc1cccn2c(=O)c3c(nc12)N1CCC(Cc2ccccc2)CC1C1(C3)C(=O)N(C)C(=O)N(C)C1=O (stereo unspecified),-1.8,-10.3,5.2,2.3,1.5,/,/,
COCCCn1c(N)c(C(=O)NCCC(C)C)c2nc3ccccc3nc21,-6.0,-8.9,31.8*,18.1,12.5,-21.1,-14.3,
CC[n+]1c(/C=C/C=C/c2ccc(N(C)C)cc2)sc2ccccc21,-51.2,-105.4,39.1*,9.5,-3.5,-6.0,-5.3,
COC(=O)C1=C(c2ccc(-c3ccccc3)c(F)c2)C[C@@H]2CC[C@H]1N2C(=O)NCCOc1ccc(OC)cc1,-4.9,-6.8,1.4,-18.9,-11.6,/,/,
CC(C)Oc1ccc(CC2(CCc3ccncc3)C(=O)NC(=O)NC2=O)cc1,3.1,3.6,-1.7,1.6,3.7,/,/,
CN(C)c1ccc(/C=C/C=C/c2sc3ccccc3[n+]2C)cc1,-22.8,-42.7,4.6,13.3,-3.7,/,/,
C=CCN1C(=O)CSc2ccc(C(=O)N3CCC4(CC3)OCCO4)cc21,3.2,3.5,-5.7,7.0,-5.8,/,/,
CCCOC(=O)c1c(N)n(Cc2cccs2)c2nc3ccccc3nc12,-6.2,-4.5,47.6*,-2.2,6.5,-20.0,-12.5,
Nc1c(C(=O)NCc2ccco2)c2nc3ccccc3nc2n1Cc1ccccc1,-3.3,-2.8,-2.2,8.0,45.8*,/,/,PC3 dual counter=-27.3;PC7 dual conf=-35.1
